From publication PMC8883152 (Translational Vision Science & Technology, 2022)

Legend:
Type in all cases: in vivo, C57BL/6 mice
[1] = tested on: Dex-induced OHT mouse model; experiment: Electroretinography; settings: day 21, compared with vehicle-treated group
Method in brief: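 Male C57BL/6 mice (11 weeks) received 0.1% dexamethasone eye drops (20 µL/eye) in both eyes three times daily for 2 weeks, continued through dosing. Test compound (0.04% BID), latanoprost (0.005% QD) or both were then given topically for 21 days, doses 5 min apart. ERG was run on both eyes of dark-adapted anaesthetised mice on days 0 and 21. A single white 0.3 log cd·s/m2 flash was used, and b-wave amplitude was measured.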

RGCs = experiment: Hematoxylin and eosin staining of retinal sections; settings: after 21 days treatment, H&E retinal cross-sections
Method in brief: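 In dexamethasone-induced hypertensive C57BL/6 mice treated topically for 21 days, eyes were enucleated after euthanasia and fixed in 10% formalin for 24 h. They were paraffin-embedded and sectioned. Retinal sections were stained with hematoxylin (0.1% plus 10% ammonium) for 3–5 min, then 1% eosin Y for 1 min. Slides were dehydrated through ethanol and xylene and scanned to assess RGCs.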

[2] = tested on: Dex-induced OHT mouse model; experiment: IOP in dexamethasone-induced ocular hypertension mouse model; settings: HL3501 0.04% BID, latanoprost 0.005% QD, or both
Method in brief: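 IOP was read with a rebound tonometer on days 0, 1, 3, 5, 7, 10, 14, 17 and 21 in male C57BL/6 mice. Ocular hypertension was pre-induced by 0.1% dexamethasone (20 µL/eye, three times daily, 2 weeks; maintained throughout). Drops were test compound 0.04% BID, latanoprost 0.005% QD, or both 5 min apart, for 21 days. Groups had 8–10 mice. Basal IOP was taken before dexamethasone.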

[3] = tested on: fibronectin and α-SMA expression in the TM; settings: after 21 days treatment
Method in brief: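 Eye sections from dexamethasone-induced hypertensive C57BL/6 mice (21 days of topical dosing) were used. Sections were incubated overnight at room temperature with fibronectin and α-SMA antibodies (1:200) and washed in 0.1 M PBST. Fluorescent secondary antibodies (1:500) were applied for 1 h. Sections were DAPI-counterstained and imaged by fluorescence microscopy focused on the trabecular meshwork.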

[4] = tested on: MMP-2/TIMP-2 and MMP-9/TIMP-1 ratios; settings: retinal extracts, normalized to α-tubulin
Method in brief: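 Three mice per group were used (dexamethasone-induced hypertension, 21 days of topical dosing). Retinas were homogenised in RIPA buffer (pH 8.0) and centrifuged at 14,000g for 30 min at 4°C. Protein (10 µg/lane) was run on 10% SDS-PAGE and blotted. Membranes were probed overnight at room temperature for MMP-2, MMP-9, TIMP-1 and TIMP-2. Bands were detected by ECL densitometry and normalised to α-tubulin, and MMP-2/TIMP-2 and MMP-9/TIMP-1 ratios were calculated.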

Structure (SMILES): CC(C)OC(=O)CCC/C=C\C[C@@H]1[C@@H](CC[C@@H](O)CCc2ccccc2)[C@H](O)C[C@@H]1O [Latanoprost, latanoprost]
- b-wave values on day 21 (in words) [1]: did not decrease as much
- RGC loss (in words) (RGCs): less affected by RGC loss
- IOP effect over 3 weeks in Dex-induced OHT mouse model (in words) [2]: consistent IOP-lowering effect
- Fibronectin and α-SMA expression in the TM compared with vehicle (in words) [3]: suppressed
- MMP-2/TIMP-2 ratio (in words) [4]: increased
- MMP-9/TIMP-1 ratio (in words) [4]: increased
